ChEMBL document CHEMBL2331170, “Synthesis and biological evaluation of novel pyranochalcone derivatives as a new class of microtubule stabilizing agents” (Eur J Med Chem, 2013)
Calls of active or inactive are those of the source. The calls are words filed in the database; no cut-off is given here.

How the values were obtained:
Tubulin (Sus scrofa) [1] = molecular target: T1, Tubulin (Sus scrofa) (UniProt P02554+P02550); test: Stabilization of purified pig brain tubulin polymerization at 5 uM measured every 30 seconds by spectrophotometry
Summary of the method: (§1)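 It was pre-incubated 5 min with compound (5, 10, 20 μM), Taxol (5, 20 μM) or DMSO. GTP was added to 1 mM final to start assembly, followed as the rise in absorbance at 340 nm at 37 °C.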

DU-145 = test: Cytotoxicity against human DU145 cells by MTT assay; format: functional, cell-based
Tubulin (Homo sapiens) [2] = molecular target: T2, Tubulin (Homo sapiens) (UniProt P68371+Q9H4B7+P0DPH7+P68366+Q13509+Q71U36+P04350+Q3ZCM7+P07437+P68363+Q9BQE3+Q6PEY2+Q13885+Q9BVA1+Q9BUF5); test: Increase in polymerized tubulin level in human HepG2 cells at 0.1 to 0.5 uM after 24 hrs by Western blot analysis; format: cell-based
Summary of the method: (§2)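 HepG2 cells were treated at 0.1 or 0.5 μM for 24 h and washed three times in PBS. They were lysed on ice for 30 min in 20 mM Tris-HCl pH 6.8, 1 mM MgCl₂, 2 mM EGTA, 1 mM PMSF, 1 mM orthovanadate, 0.5% NP-40 and protease inhibitor. Tubulin was immunoblotted with α-tubulin antibody and HRP secondary, with chemiluminescent detection.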

HepG2 [3] = test: Cell cycle arrest in human HepG2 cells assessed as accumulation at G2/M phase at after 24 hrs by flow cytometry; format: functional, cell-based
HepG2 [4] = test: Effect on microtubule network in human HepG2 cells assessed as abnormal mitotic spindles at 1 uM after 24 hrs by propidium iodide-FITC-based staining method; format: cell-based
Summary of the method: (§3)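 HepG2 cells were treated with 1.0 μM for 24 h. They were washed in PBS, fixed in cold 4% PFA for 10 min and blocked for 1 h in 5% goat serum/0.3% Triton/PBS. Staining used monoclonal anti-α-tubulin overnight at 4 °C, then Alexa Fluor 488 anti-mouse IgG for 30 min at room temperature, with propidium iodide for DNA. Cells were imaged by fluorescence or confocal microscopy.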

[5] = Cytotoxicity against human SPC-A1 cells by MTT assay; format: functional, cell-based; settings: SPCA1
HCT-15 = test: Cytotoxicity against human HCT15 cells by MTT assay; format: functional, cell-based
Tubulin (Sus scrofa) [6] = molecular target: T1, Tubulin (Sus scrofa); test: Stabilization of purified pig brain tubulin polymerization at 20 uM measured every 30 seconds by spectrophotometry; summary of the method: as §1
MCF7 = test: Cytotoxicity against human MCF7 cells by MTT assay; format: functional, cell-based
A-375 = test: Cytotoxicity against human A375 cells by MTT assay; format: functional, cell-based
Summary of the method: (§4)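 Log-phase cells were diluted to 40,000–50,000 cells/mL in medium with 10% FBS, 2 mM glutamine and antibiotics (37 °C, 5% CO₂). They were seeded in 96-well plates and treated with a range of doses. MTT was added for 4 h, the formazan was dissolved in DMSO, and absorbance was read at 590 nm.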

SK-HEP1 = test: Cytotoxicity against human SKHEP1 cells by MTT assay; format: functional, cell-based
SK-OV-3 = test: Cytotoxicity against human SKOV3 cells by MTT assay; format: functional, cell-based
HepG2 [7] = test: Cell cycle arrest in human HepG2 cells assessed as accumulation at G2/M phase at 1 uM after 24 hrs by flow cytometry (reference value: 17.07 %); format: functional
Mus musculus [8] = test: Toxicity in human HepG2 cells xenografted Balb/C mouse assessed as behaviour changes at 2.5 to 10 mg/kg administered every 2 days for 3 weeks; format: organism-based; design: dose 2.5-10 mg/kg; settings: in vivo
Summary of the method: (§5)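 Female Balb/C and nude mice (5–6 weeks) carried right-flank HepG2 xenografts (5 × 10⁶ cells). From ~100 mm³ tumor volume they were dosed at 2.5–10 mg/kg every two days for three weeks, six per group, with saline controls. Toxicity signs and mortality were checked daily. Body weight was measured every two days; feeding and behavior were observed.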

[9] = Cytotoxicity against human LO2 cells by MTT assay; format: cell-based; settings: L02; summary of the method: as §4
A2780 = test: Cytotoxicity against taxol-resistant human A2780 cells by MTT assay; format: functional, cell-based
HepG2 [10] = test: Antitumor activity against human HepG2 cells xenografted in Balb/C mouse assessed as tumor volume T/C ratio at 5 mg/kg administered every 2 days for 3 weeks measured on day 20 relative to control
Tubulin (Sus scrofa) [11] = molecular target: T1, Tubulin (Sus scrofa); test: Stabilization of purified pig brain tubulin polymerization at 10 uM measured every 30 seconds by spectrophotometry; summary of the method: as §1
HepG2 [12] = test: Antitumor activity against human HepG2 cells xenografted in Balb/C mouse assessed as tumor volume T/C ratio at 10 mg/kg administered every 2 days for 3 weeks measured on day 20 relative to control
[13] = Cytotoxicity against human H460 cells by MTT assay; format: functional, cell-based; settings: NCI-H460
HepG2 [14] = test: Antitumor activity against human HepG2 cells xenografted in Balb/C mouse assessed as tumor volume T/C ratio at 2.5 mg/kg administered every 2 days for 3 weeks measured on day 20 relative to control
NCI-H358 = test: Cytotoxicity against human NCI-H358 cells by MTT assay; format: functional, cell-based
Mus musculus [15] = test: Toxicity in human HepG2 cells xenografted Balb/C mouse assessed as weight loss at 2.5 to 10 mg/kg administered every 2 days for 3 weeks; format: organism-based; design: dose 2.5-10 mg/kg; settings: in vivo; summary of the method: as §5
[16] = Cytotoxicity against human A2780S cells by MTT assay; format: functional, cell-based; settings: A2780
HepG2 [17] = test: Antitumor activity against human HepG2 cells xenografted in Balb/C mouse assessed as tumor growth inhibition rate at 5 mg/kg administered every 2 days for 3 weeks measured on day 20; format: functional; settings: read-out: TGI
Summary of the method: (§6)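 HepG2 cells (5 × 10⁶/mouse) in HBSS implanted in the right flank of 5–6-week-old female Balb/C and athymic nude mice, six per group. Dosing began once tumors reached ~100 mm³: three weeks at 2.5, 5 or 10 mg/kg every two days, or Taxol 5 mg/kg every four days; controls got physiological saline. Tumor volume = π/6 × length × width². T/C (%) = treated/control tumor volume × 100. Inhibition = (1 − treated/control tumor weight) × 100.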

HepG2 [18] = test: Cytotoxicity against human HepG2 cells by MTT assay; format: functional, cell-based; summary of the method: as §4
HepG2 [19] = test: Antitumor activity against human HepG2 cells xenografted in Balb/C mouse assessed as tumor growth inhibition rate at 10 mg/kg administered every 2 days for 3 weeks measured on day 20; format: functional; settings: read-out: TGI; summary of the method: as §6
Tubulin (Homo sapiens) [20] = molecular target: T2, Tubulin (Homo sapiens); test: Decrease in unassembled tubulin level in human HepG2 cells at 0.1 to 0.5 uM after 24 hrs by Western blot analysis; format: cell-based; summary of the method: as §2
[21] = Cytotoxicity against human ES2 cells by MTT assay; format: functional, cell-based; settings: ES-2
Mus musculus [22] = test: Toxicity in human HepG2 cells xenografted Balb/C mouse assessed as feeding at 2.5 to 10 mg/kg administered every 2 days for 3 weeks; format: organism-based; design: dose 2.5-10 mg/kg; settings: in vivo; summary of the method: as §5
HepG2 [23] = test: Antitumor activity against human HepG2 cells xenografted in Balb/C mouse assessed as tumor growth inhibition rate at 2.5 mg/kg administered every 2 days for 3 weeks measured on day 20; format: functional; settings: read-out: TGI; summary of the method: as §6
[24] = Ratio of taxol IC50 to compound IC50 for mouse C26 cells by MTT assay; format: functional
[25] = Cytotoxicity against human MCF7/ADR cells by MTT assay; format: functional, cell-based; settings: NCI/ADR-RES
HepG2 [26] = test: Induction of microtubule polymerization in human HepG2 cells at 1 uM after 24 hrs by propidium iodide-FITC-based staining method
Tubulin (Sus scrofa) [27] = molecular target: T1, Tubulin (Sus scrofa); test: Stabilization of purified pig brain tubulin polymerization measured every 30 seconds by spectrophotometry; summary of the method: as §1
HT-29 = test: Cytotoxicity against human HT-29 cells by MTT assay; format: functional, cell-based
Bel-7402 = test: Cytotoxicity against human Bel7402 cells by MTT assay; format: functional, cell-based
HepG2 [28] = test: Effect on microtubule network in human HepG2 cells assessed as multiple tubulin bundles without chromosomes aligned at the metaphase plate with more dispersion of the chromosomes at 1 uM after 24 hrs by propidium iodide-FITC-based staining method; format: cell-based; summary of the method: as §3
PC-3 = test: Cytotoxicity against human PC3 cells by MTT assay; format: functional, cell-based
HepG2 [29] = test: Antitumor activity against human HepG2 cells xenografted in Balb/C mouse assessed as tumor growth inhibition rate compound administered every 2 days for 3 weeks measured on day 20; format: functional, cell-based; summary of the method: as §6
[30] = Cytotoxicity against mouse C26 cells by MTT assay; format: functional, cell-based
HepG2 [31] = test: Cell cycle arrest in human HepG2 cells assessed as accumulation at G2/M phase at 0.2 uM after 24 hrs by flow cytometry (reference value: 17.07 %); format: functional
K562 = test: Cytotoxicity against human K562 cells by MTT assay; format: functional, cell-based; summary of the method: as §4
Tubulin (Sus scrofa) [32] = molecular target: T1, Tubulin (Sus scrofa); test: Induction of purified pig brain tubulin depolymerization at 5 to 20 uM measured every 30 seconds by spectrophotometry; summary of the method: as §1
HCT-8 = test: Cytotoxicity against taxol-resistant human HCT8 cells by MTT assay; format: functional, cell-based

T1 sequence (P02550 whole entry, looked up): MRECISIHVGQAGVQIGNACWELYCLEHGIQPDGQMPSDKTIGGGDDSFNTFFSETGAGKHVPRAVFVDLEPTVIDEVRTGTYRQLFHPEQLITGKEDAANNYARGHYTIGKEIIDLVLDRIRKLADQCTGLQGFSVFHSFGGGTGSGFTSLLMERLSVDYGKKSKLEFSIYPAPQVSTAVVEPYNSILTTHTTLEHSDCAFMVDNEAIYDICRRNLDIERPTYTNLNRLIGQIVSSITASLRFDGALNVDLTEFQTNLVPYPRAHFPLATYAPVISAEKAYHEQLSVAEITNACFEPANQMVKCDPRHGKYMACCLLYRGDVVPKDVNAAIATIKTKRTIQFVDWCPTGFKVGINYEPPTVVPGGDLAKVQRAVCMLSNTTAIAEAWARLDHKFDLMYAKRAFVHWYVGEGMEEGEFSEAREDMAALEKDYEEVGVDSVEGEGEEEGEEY
T1 sequence (P02554 whole entry, looked up): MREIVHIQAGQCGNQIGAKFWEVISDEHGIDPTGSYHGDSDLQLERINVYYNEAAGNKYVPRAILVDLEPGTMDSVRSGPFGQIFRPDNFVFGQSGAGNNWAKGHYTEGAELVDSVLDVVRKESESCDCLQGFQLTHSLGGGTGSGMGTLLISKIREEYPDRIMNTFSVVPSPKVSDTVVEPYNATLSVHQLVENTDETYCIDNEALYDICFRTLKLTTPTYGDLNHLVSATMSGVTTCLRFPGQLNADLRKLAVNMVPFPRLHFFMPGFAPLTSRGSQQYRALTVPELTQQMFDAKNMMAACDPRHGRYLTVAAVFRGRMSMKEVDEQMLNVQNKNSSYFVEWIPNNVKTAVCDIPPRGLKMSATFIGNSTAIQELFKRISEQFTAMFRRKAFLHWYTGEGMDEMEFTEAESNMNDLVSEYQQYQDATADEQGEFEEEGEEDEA

In the case of `CCC(=O)Oc1cc(/C=C/C(=O)c2ccc(OC)c3c2OC(C)(C)C=C3)ccc1OC`, the Activity (Tubulin (Sus scrofa) [1]) is reported as 10%, the IC50 (DU-145) is reported as 190 nM and the Activity (Tubulin (Homo sapiens) [2]) is reported as “Active”. For the same compound, the Activity (HepG2 [3]) was “Dose-dependent effect”, the Activity (HepG2 [4]) was “Active” and the IC50 [5] was 22300 nM. For the same compound, the IC50 (HCT-15) was 100 nM, the Activity (Tubulin (Sus scrofa) [6]) was 32% and the IC50 (MCF7) was 190 nM. The IC50 (A-375) was 240 nM, the IC50 (SK-HEP1) was 320 nM and the IC50 (SK-OV-3) was 350 nM. The Activity (HepG2 [7]) was 76.02%, the Activity (Mus musculus [8]) was “Non-toxic” and the IC50 [9] was > 10000 nM. It also gave an IC50 (A2780) of 1330 nM, a T/C at 5 mg/kg (HepG2 [10]) of 32.4% and an Activity (Tubulin (Sus scrofa) [11]) of 16.3%. The T/C at 10 mg/kg (HepG2 [12]) was 33.9%, the IC50 [13] was 4050 nM and the T/C at 2.5 mg/kg (HepG2 [14]) was 34.9%. The IC50 (NCI-H358) was 150 nM, the Activity (Mus musculus [15]) was “Non-toxic” and the IC50 [16] was 220 nM. The inhibition in vivo at 5 mg/kg (HepG2 [17]) was 57.6%, the IC50 (HepG2 [18]) was 90 nM and the inhibition in vivo at 10 mg/kg (HepG2 [19]) was 69.7%. For the same compound, the Activity (Tubulin (Homo sapiens) [20]) was “Active”, the IC50 [21] was 100 nM and the Activity (Mus musculus [22]) was “Non-toxic”. The inhibition in vivo at 2.5 mg/kg (HepG2 [23]) was 54.3%, the “Ratio IC50” value [24] was 3 and the IC50 [25] was 160 nM. The Activity (HepG2 [26]) was “Active”, the Activity (Tubulin (Sus scrofa) [27]) was “Dose-dependent effect” and the IC50 (HT-29) was 200 nM. The IC50 (Bel-7402) was 400 nM, the Activity (HepG2 [28]) was “Active” and the IC50 (PC-3) was 90 nM. The TGI (HepG2 [29]) was “Dose-dependent effect”, the IC50 [30] was 310 nM and the Activity (HepG2 [31]) was 67.76%. For the same compound, the IC50 (K562) was 160 nM, the Activity (Tubulin (Sus scrofa) [32]) was “inactive” and the IC50 (HCT-8) was 1690 nM.
